Published values gathered from unrelated publications.
Lines come from different studies, so protocols differ.
Oprk1: Kappa-type opioid receptor (Oprk1, Mus musculus, UniProt P33534)
SLC6A2: Sodium-dependent noradrenaline transporter (SLC6A2, Homo sapiens, UniProt P23975)
MPO: Myeloperoxidase (MPO, Homo sapiens, UniProt P05164)

| Compound | target | test | test system | setting | inhibition [%] |
| --- | --- | --- | --- | --- | --- |
| CC(C)[C@H](CN1CCc2ccccc2C1)NC(=O)C=Cc1ccccc1 | Oprk1 | ligand displacement, radioligand | – | 10 µM | 55.7 |
| Cc1cc(F)cc2c(CCC(=O)N[C@@H]3C(=O)NC[C@H]3O)c(-c3ccc(F)cc3)[nH]c12 | SLC6A2 | cell-free assay | – | 10 µM | 21 |
| COc1ccc(Cl)cc1-c1cc(=O)[nH]c(=S)n1CC(N)=O | MPO | enzyme activity, inhibitor, fluorescence | – | 15 µM | 98.2 |
| CC(C)[C@@H](CN1CCc2ccccc2C1)NC(=O)c1ccc(F)cc1 | Oprk1 | ligand displacement, radioligand | – | 10 µM | 75.7 |
| N#CC[C@@]12C[C@@H]1[C@@H](n1cnc3c(NC4CC4)nc(C#Cc4ccc(Cl)s4)nc31)[C@H](O)[C@@H]2O | SLC6A2 | ligand displacement, radioligand | – | 10 µM | 28 |
| CC(C)[C@@H](CN1CCc2ccccc2C1)NC(=O)c1ccc([N+](=O)[O-])s1 | Oprk1 | ligand displacement, radioligand | – | 10 µM | 68.8 |
| Cc1cc(O)c(-c2ccc([C@@H](C)CN(C)C)cc2)c2c1[nH]c(=O)c1sccc12 | Serine/threonine-protein kinase WNK4 (WNK4, Homo sapiens, UniProt Q96J92) | enzyme activity, inhibitor | – | 0.1 µM | 1.12 |
| CC(C)OCCn1c(=S)[nH]c(=O)c2[nH]ccc21 | MPO | enzyme activity, inhibitor, fluorescence | – | 0.1852 µM | 82.5 |
| N#CC[C@@]12C[C@@H]1[C@@H](n1cnc3c(Nc4ccccc4)nc(C#Cc4ccc(Cl)s4)nc31)[C@H](O)[C@@H]2O | SLC6A2 | ligand displacement, radioligand | – | 10 µM | 37 |
| O=c1c(O[C@@H]2O[C@H](CO)[C@H](O)[C@H](O)[C@H]2O)c(-c2ccc(O)c(O)c2)oc2cc(O)cc(O)c12 | srtA (Staphylococcus aureus, UniProt Q2FV99) | enzyme activity, inhibitor, FRET | – | 120 µM | 79.1 |
| CCOC(=O)[C@@]12C[C@@H]1[C@@H](n1cnc3c(NCc4cccc(Cl)c4)nc(C#Cc4ccc(Cl)s4)nc31)[C@H](O)[C@@H]2O | SLC6A2 | ligand displacement, radioligand | – | 10 µM | 78 |
| NC/C(=C\F)COc1cccc(Cn2c(=S)[nH]c(=O)c3[nH]cnc32)c1 | MPO | enzyme activity, inhibitor, fluorescence | – | 3.333 µM | 99.2 |
| CCOC(=O)[C@@]12C[C@@H]1[C@@H](n1cnc3c(NCCO)nc(C#Cc4ccc(Cl)s4)nc31)[C@H](O)[C@@H]2O | SLC6A2 | ligand displacement, radioligand | – | 10 µM | 15 |
| CC(C)[C@@H](CN1CCc2ccccc2C1)NC(=O)c1c(Cl)cncc1Cl | Oprk1 | ligand displacement, radioligand | – | 10 µM | 70.9 |
| CCOC(=O)[C@@]12C[C@@H]1[C@@H](n1ccc3c(NCCCCc4ccccc4)nc(C#Cc4ccccc4)nc31)[C@H](O)[C@@H]2O | SLC6A2 | ligand displacement, radioligand | – | 10 µM | 81 |
| CC(C)[C@H](CN1CCc2ccccc2C1)NC(=O)c1cccc(-c2ccccc2)c1 | Oprk1 | ligand displacement, radioligand | – | 10 µM | 72.2 |
| CCOC(=O)[C@@]12C[C@@H]1[C@@H](n1cnc3c(NCCCCCc4ccccc4)nc(C#Cc4ccc(Cl)s4)nc31)[C@H](O)[C@@H]2O | SLC6A2 | transporter uptake, inhibitor, radiometric | HEK293 | 10 µM | 0 |
| CC(C)[C@@H](CN1CCc2ccccc2C1)NC(=O)c1cccc(-c2cccnc2)c1 | Oprk1 | ligand displacement, radioligand | – | 10 µM | 74.3 |
